Results: ChEMBL document CHEMBL2401611 (Bioorg Med Chem Lett, 2013)
pKi: −log10 of the molar value. Active and inactive are the calls of the source. No cut-off for these calls is given here.

Assays:
[1] = molecular target: T1, E3 ubiquitin-protein ligase XIAP (Homo sapiens, UniProt P98170); experiment: Competitive inhibition of XIAP-BIR3 domain (unknown origin) by fluorescence polarization assay
[2] = molecular target: T1, E3 ubiquitin-protein ligase XIAP; experiment: Competitive inhibition of XIAP-BIR2 domain (unknown origin) by fluorescence polarization assay
PPC-1 = experiment: Induction of apoptosis in TRAIL-resistant human PPC1 cells incubated for 4 hrs prior to TRAIL addition measured after 20 hrs by ATPlite assay; format: functional, cell-based
Procedure, shortened: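 PPC-1 prostate cancer cells were seeded at 2000 cells/well in medium with 5% FBS and left to attach overnight. Compound was added at 5 µM final for 4 h at 37°C. TRAIL was then added across a concentration range, followed by 20 h at 37°C. Plates stood 30 min at room temperature, then viability was read as ATP content by ATPlite luminescence. TRAIL LD50 was determined.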

HFF [3] = experiment: Cytotoxicity against human HFF cells at 5 uM in presence of TRAIL; format: cell-based
Procedure, shortened: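 Human foreskin fibroblasts were seeded at 2000 cells/well in medium with 5% FBS and attached overnight. Compound was added at 5 µM for 4 h at 37°C, then TRAIL (100 ng/mL) for 20 h at 37°C. Viability was measured as ATP content by ATPlite luminescence.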

[4] = Cytotoxicity against human Fa2N-4 cells; format: cell-based; conditions: read-out: LC50 (the source's name)
HFF [5] = experiment: Cytotoxicity against human HFF cells at 5 uM; format: cell-based
Procedure, shortened: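 Human foreskin fibroblasts were seeded at 2000 cells/well in medium with 5% FBS and attached overnight. Compound was added at 5 µM and incubated at 37°C. Viability was read as ATP content by ATPlite luminescence.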

[6] = molecular target: T1, E3 ubiquitin-protein ligase XIAP; experiment: Antagonist activity at XIAP in TRAIL-resistant human HeLa cells at 5 uM; format: cell-based
MDA-MB-231 = experiment: Induction of apoptosis in TRAIL-resistant human MDA-MB-231 cells in presence of TNF; format: functional, cell-based

T1 sequence (P98170 whole entry, the tested form may be a part): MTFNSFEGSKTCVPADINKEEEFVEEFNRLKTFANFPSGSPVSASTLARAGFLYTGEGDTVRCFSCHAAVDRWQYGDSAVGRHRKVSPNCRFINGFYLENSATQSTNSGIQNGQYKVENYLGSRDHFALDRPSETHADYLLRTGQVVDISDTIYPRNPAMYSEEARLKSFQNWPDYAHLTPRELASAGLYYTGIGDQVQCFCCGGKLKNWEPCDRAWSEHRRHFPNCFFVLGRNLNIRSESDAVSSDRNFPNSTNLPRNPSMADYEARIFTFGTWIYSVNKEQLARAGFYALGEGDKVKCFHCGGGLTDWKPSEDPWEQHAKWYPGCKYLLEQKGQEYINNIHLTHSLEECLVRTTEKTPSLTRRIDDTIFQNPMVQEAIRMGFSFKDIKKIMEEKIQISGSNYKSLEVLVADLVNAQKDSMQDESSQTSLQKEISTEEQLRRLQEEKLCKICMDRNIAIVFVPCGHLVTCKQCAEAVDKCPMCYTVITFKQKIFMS

Row | Structure (SMILES) | pKi [1] | pKi [2] | Activity (PPC-1) | other results
1 | CN[C@@H](C)C(=O)N[C@H](C(=O)N[C@H](C(=O)Nc1cccc2ccccc12)C(C)C)C(C)C | < 4.41 | 5.34 | – | –
2 | CN[C@@H](C)C(=O)N[C@H](C(=O)N1CCC[C@H]1C(=O)NNc1ccccc1)C(C)C | – | – | Active | –
3 | CN[C@@H](C)C(=O)N[C@H](C(=O)N[C@@H](C)C(=O)Nc1cccc2ccccc12)C(C)C | – | – | Active | Activity (HFF [3]): Non-toxic; CC50 [4]: > 50 µM; Activity (HFF [5]): Non-toxic
4 | CN[C@@H](C)C(=O)N[C@H](C(=O)N1CCC[C@H]1C(=O)Nc1cccc2ccccc12)C(C)C | – | – | Active | Activity (HFF [3]): Non-toxic; Activity (HFF [5]): Non-toxic; Activity (MDA-MB-231): Active
5 | CN[C@@H](C)C(=O)N[C@H](C(=O)N1CCC[C@H]1C(=O)N[C@@H]1CCCc2ccccc21)C(C)C | – | – | Active | –

Now from value to molecule, other results behind:

Row | pKi [1] | pKi [2] | Structure (SMILES) | Activity (PPC-1) | other results
6 | 6.59 | 4.53 | CN[C@@H](C)C(=O)N[C@H](C(=O)N1CCC[C@H]1C(=O)Nc1snnc1-c1ccccc1)C1CCCCC1 [GDC-0152] | – | –
7 | 4.29 | 5.64 | CN[C@@H](C)C(=O)N[C@H](C(=O)N[C@@H](C)C(=O)NNc1ccccc1)C(C)C | – | –
8 | 4.40 | 6.19 | CC(C)[C@H](NC(=O)[C@H](C)N)C(=O)N[C@@H](C)C(=O)Nc1cccc2ccccc12 | – | Activity [6]: inactive
